# Screening data from PubChem BioAssay.
# This is a sample that favours compounds with a hit; in the whole collection about 0.95% have one here.
# Arbovirus anti – arbovirus infection inhibition; arbovirus infection cell-based antiviral screen; inhibition, % at 10 µM; 0.37% of 200,000 active; in the data active = inhibition above about 30%
# HSV augment – increases HSV replication in cells; AID 1956; HSV replication augmentation in cells, fold increase; maximum fold increase; 0.005% of 220,000 active; in the data active = maximum fold increase above about 1.5; inconclusive = no clear call, values can overlap the other calls; tested in PC3 cells
# Furin inh – blocks human furin protease activity; P09958; purified furin, fluorogenic substrate cleavage; inhibition, % at 20 µM or 30 µM; 0.061% of 220,000 active; in the data active = inhibition above about 25%
# p47phox inh – p47phox (human) inhibition; P14598; p47phox/p22phox peptide binding, fluorescence polarization, 2 h; inhibition, % at 24.7 µM; 0.53% of 220,000 active; AID 1274;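 active = inhibition above about 30%, limit read from the data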;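 note: 0% = p47phox with labelled peptide and 100% = labelled peptide alone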
# ABCB1 block – human ABCB1 inhibition, ABCG2 as counter-screen; P08183; CCRF-Adr cells, JC-1 efflux, flow cytometry; inhibition, % at 6.6 µM; 0.067% of 190,000 active; AID 1326; in the data active = inhibition above about 40%;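 note: 0% = vehicle and 100% = reference inhibitor; higher value means more JC-1 retained so stronger ABCB1 efflux block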
# Target sequence (P08183 whole entry, looked up): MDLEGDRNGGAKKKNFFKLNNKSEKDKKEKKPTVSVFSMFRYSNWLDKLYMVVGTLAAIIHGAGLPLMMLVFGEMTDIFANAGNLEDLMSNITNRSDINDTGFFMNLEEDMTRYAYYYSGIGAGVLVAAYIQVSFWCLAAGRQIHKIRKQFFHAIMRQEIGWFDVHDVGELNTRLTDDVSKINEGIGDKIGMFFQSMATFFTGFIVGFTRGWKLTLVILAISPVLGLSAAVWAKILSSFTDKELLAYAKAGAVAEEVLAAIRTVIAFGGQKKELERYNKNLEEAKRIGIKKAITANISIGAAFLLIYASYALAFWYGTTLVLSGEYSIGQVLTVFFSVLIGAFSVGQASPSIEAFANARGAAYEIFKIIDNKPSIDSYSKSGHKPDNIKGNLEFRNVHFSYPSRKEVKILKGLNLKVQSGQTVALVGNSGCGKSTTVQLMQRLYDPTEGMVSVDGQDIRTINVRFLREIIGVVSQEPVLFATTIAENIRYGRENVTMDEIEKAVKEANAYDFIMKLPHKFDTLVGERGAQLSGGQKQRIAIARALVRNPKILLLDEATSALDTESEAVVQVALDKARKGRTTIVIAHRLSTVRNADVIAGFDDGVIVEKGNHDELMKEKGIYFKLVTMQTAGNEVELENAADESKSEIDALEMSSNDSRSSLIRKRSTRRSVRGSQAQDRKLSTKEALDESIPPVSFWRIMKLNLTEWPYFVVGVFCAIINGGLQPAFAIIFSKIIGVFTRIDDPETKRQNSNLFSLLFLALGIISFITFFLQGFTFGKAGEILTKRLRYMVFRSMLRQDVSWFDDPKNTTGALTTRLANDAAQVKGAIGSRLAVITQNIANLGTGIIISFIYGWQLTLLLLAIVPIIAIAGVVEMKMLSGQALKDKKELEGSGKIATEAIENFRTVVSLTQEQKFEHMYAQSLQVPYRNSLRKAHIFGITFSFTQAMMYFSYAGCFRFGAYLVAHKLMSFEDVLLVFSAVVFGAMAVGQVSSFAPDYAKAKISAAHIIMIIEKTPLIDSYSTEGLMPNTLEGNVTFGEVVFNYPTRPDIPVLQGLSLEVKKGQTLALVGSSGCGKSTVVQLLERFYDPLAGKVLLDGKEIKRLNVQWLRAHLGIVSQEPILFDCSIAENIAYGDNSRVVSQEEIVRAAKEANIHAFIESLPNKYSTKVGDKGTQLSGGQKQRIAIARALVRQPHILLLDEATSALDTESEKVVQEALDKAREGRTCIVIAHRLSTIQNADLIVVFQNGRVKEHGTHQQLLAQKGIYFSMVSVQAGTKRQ
# ABCG2 inh – inhibitors of human ABCG2 transporter, ABCB1 counter-screen | Q9UNQ0 | IgMXP3 cells, JC-1 efflux, flow cytometry | inhibition, % at 6.6 µM | 0.1% of 190,000 active | AID 1325;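 active = inhibition above 80%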;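 note: 0% = DMSO and 100% = nicardipine control wells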
#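 Assay system – ABCG2 IgMXP3 and barcoded ABCB1 CCRF-Adr cell mix · Input – 3 million cells/mL in well · Reagent – JC-1 fluorescent substrate · Compound – single test compound dose, 6.6 µM final · Timing – 10 min exposure at 25 °C with rotation, no wash · Detection – flow cytometry of retained JC-1 fluorescence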
# ABCB1 single pt – confirmation of human ABCB1 transporter inhibitors, ABCG2 counter-screen. inhibition, % at 6.6 µM. CCRF-Adr cells, JC-1 efflux, flow cytometry. AID 1451. 7% of 270 active. shares compounds with ABCG2 inh;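 active = inhibition of pump activity above 50%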;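 note: 0% = DMSO and 100% = nicardipine full pump inhibition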
# ABCG2 single pt – confirmation of human ABCG2 transporter inhibitors, ABCB1 counter-screen | shares compounds with ABCG2 inh | IgMXP3 cells, JC-1 efflux, flow cytometry | inhibition, % at 6.6 µM | 6% of 270 active;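 active = inhibition above 50%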;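 note: 0% = DMSO wells and 100% = nicardipine pump inhibitor wells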
# IgMXP3 fluor – counter-screen for ABCG2 inhibitors: compound fluorescence in IgMXP3 cells; fluorescence at 6.6 µM; compound autofluorescence 488/530 nm, flow; active compounds read high; 30% of 270 active; shares compounds with ABCG2 inh;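 active = fluorescence in ABCG2-expressing cells above the plate's control-well mean plus 3 SD, cut at about 15 in these data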;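 note: median cell fluorescence with compound minus that of DMSO-treated control cells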
# CCRF autofluor – CCRF-Adr autofluorescence flag for ABCB1 confirmation | CCRF-Adr cells, compound autofluorescence 488/530 nm, flow cytometry; active compounds read high | AID 1483 | shares compounds with ABCG2 inh | 30% of 270 active | fluorescence at 6.6 µM;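 active = fluorescence beyond the plate control mean plus 3 SD, with a fluorescence-to-maximum score over 2, cut at about 25 in these data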
# An asterisk follows results filed as active; i = inactive; ? = inconclusive; . = no result given; + = active, no number.
SMILES,Arbovirus anti,HSV augment,Furin inh,p47phox inh,ABCB1 block,ABCG2 inh,ABCB1 single pt,ABCG2 single pt,IgMXP3 fluor,CCRF autofluor
COc1ccccc1OCCC(=O)OCC(=O)Nc1ccc(Br)cc1F,0,i,-16,-8,-2,0,.,.,.,.
O=C(Nc1cccc(Cl)c1)Nc1ccc2c(c1)OCO2,2,i,-18,-3,1,74,10,18,8.7,12
O=C(COc1ccc(Cl)cc1)NNC(=O)CSc1nncs1,3,i,-28,7,0,-1,.,.,.,.
CCOC(=O)N1CCN(S(=O)(=O)c2ccc(F)c(C(=O)Nc3cccc(Cl)c3C)c2)CC1,8,i,-8,1,2,7,.,.,.,.
COc1ccc(S(=O)(=O)Nc2cccc(F)c2C)cc1C(=O)N1CCOCC1,5,i,-19,-3,0,1,.,.,.,.
N#Cc1ccc(-c2ccc(OCC(=O)NCCc3ccccc3)cc2)cc1,0,i,-13,-2,0,82*,0,32,2.8,31*
CCCCN(C)C1=CC2=CC(=C(C#N)C#N)CCC2CC1 (stereo not drawn),-5,?,-2,3,+,85*,164*,49,44*,232*
O=C(NCC1OCCc2ccccc21)c1ccc(NC(=O)c2ccc(Cl)cc2Cl)cc1 (stereo not drawn),-18,i,-19,3,95*,111*,6,43,1.7,-1.3
O=[N+]([O-])c1ccc(N2CCN(c3ccccc3F)CC2)c(S(=O)(=O)N2CCOCC2)c1,11,i,1,-47,.,.,1,5,-1.3,0.76
CN(CC(=O)NCc1ccncc1)S(=O)(=O)c1ccc2ccccc2c1,23,i,-7,1,1,3,.,.,.,.
O/N=C/c1ccc(-c2cc(Cl)ccc2Cl)o1,10,i,2,-16,0,5,.,.,.,.
Cc1cc(C)n(-c2ccc(Cl)c(C(=O)Nc3cc(C(F)(F)F)ccc3Cl)n2)n1,-14,i,-11,3,9,116*,5,15,-1.1,-1.5
CCCN1C(=O)/C(=C/c2ccc(N3CCCC3)c(C)c2)NC1=S,-10,?,5,-89,52*,86*,-29,-21,107*,137*
COc1ccccc1OCCOc1ccc(C(=O)c2ccccc2)cc1,-4,i,1,-7,5,87*,-11,31,52*,82*
CC(C)CCn1c(O)c(N=Nc2ccccn2)c2ccccc21,2,i,-8,-7,2,87*,4,44,-1.1,-4.8
O=C(NCc1nnc(SCC(=O)N2CCOCC2)o1)c1ccccc1F,15,i,-24,4,1,3,.,.,.,.
O=C1C=C(NNC(=O)c2cccnc2)CC(c2ccco2)C1 (stereo not drawn),1,i,-16,2,0,1,.,.,.,.
COc1ccc(NC(=S)NCc2cccn2C)cc1,1,i,-21,-6,3,75,1,12,-2.2,-4.4
CCCCCCCCNC(=O)c1cccnc1SCC(=O)Nc1ccccc1OC,0,i,9,-14,5,92*,24,40,-1.7,-0.54
NC(=O)c1ccc(NC(=O)COC(=O)CC(NC(=O)c2ccccc2Cl)c2ccccc2)cc1 (stereo not drawn),3,i,-12,-16,.,1,.,.,.,.
CCOC(=O)C1=C(O)/C(=C/c2ccc(OCC(=O)O)c(OC)c2)SC1=Nc1ccc(OCC)cc1,0,i,1,-43,50*,16,-1,5,-1.8,-3.4
O=c1oc2ccccc2cc1-c1nc2c(s1)CCc1ccccc1-2,11,i,-14,-30,0,-4,.,.,.,.
Cc1ccc(CNC(=O)C2COc3ccccc3O2)cc1 (stereo not drawn),-2,i,5,0,0,2,.,.,.,.
O=[N+]([O-])c1cccc(N2Cc3ccccc3C2)c1,0,i,-16,-25,1,11,.,.,.,.
Cc1cc(/C=C2\NC(=S)N(C)C2=O)ccc1N1CCCC1,-2,?,-16,-123,21,25,.,.,.,.
SMILES,Arbovirus anti,HSV augment,Furin inh,p47phox inh,ABCB1 block,ABCG2 inh,ABCB1 single pt,ABCG2 single pt,IgMXP3 fluor,CCRF autofluor
Cc1ccc(C(=O)OCC(=O)Nc2ccccc2C(F)(F)F)cc1S(=O)(=O)N1CCOCC1,2,i,-18,-12,1,6,.,.,.,.
COC(C[C@@H](O)C[C@H](O)[C@@H](C)OCc1ccccc1)OC,.,i,-30,-15,.,.,.,.,.,.
CCCCN1/C(=C/c2ccc3ccccc3[n+]2CC)Sc2ccccc21,-37,.,-2,-106,20,121*,73*,8,256*,337*
CCOc1ccc(-c2[nH]ncc2-c2ccc(OC)c(OC)c2)c(O)c1,-18,i,-26,-15,0,2,.,.,.,.
COc1ccc(OCC(=O)Nc2ccccc2C(=O)N2CCOCC2)cc1,3,i,-36,-5,60*,0,1,4,0.36,-1.2
CC[n+]1c(/C=C/c2c[nH]c3ccccc23)ccc2cc(C)ccc21,-36,.,11,-168,23,84*,2,-59,194*,62*
CCOC(=O)c1cc(-c2ccc(OC)cc2)nn1-c1ccc(C(=O)O)cc1,9,i,-10,2,0,0,.,.,.,.
CCOC(=O)N1CCN(/C=C(\C#N)c2nc3ccccc3s2)CC1,5,i,11,-20,64*,87*,1,17,-0.99,15
COCCn1c(SCC(=O)N2CCc3ccccc3C2)nc2cc(Cl)ccc2c1=O,14,i,-5,-15,33,26,27,29,-1.5,-3.6
Clc1ccc(Cl)c(-c2ccc(/C=N/c3ncn[nH]3)o2)c1,-7,i,-26,-4,4,83*,0,9,1.1,-0.64
CCn1c(SCc2ccccc2Cl)nc2nc3c(cc2c1=O)CCCC3,6,i,8,-12,21,92*,18,16,15*,6.2
CC(=O)Oc1c(/C=C(\C#N)C(N)=O)[nH]c2ccccc12,-16,i,7,-24,163*,200*,-18,-1,132*,272*
